One block for each compound: values may come before it.
Legend:
Type in all cases: organism-based
[1] = target: T1, Angiotensin-converting enzyme (Rattus norvegicus) (UniProt P47820); assay: Compound was tested for plasma inhibition of Angiotensin I converting enzyme activity in the conscious rat. Expressed as Inhibition of AI pressor response at 2 hr at a dose of 12.8 mg/kg po; design: dose 12.8 mg/kg
T1 sequence (whole entry): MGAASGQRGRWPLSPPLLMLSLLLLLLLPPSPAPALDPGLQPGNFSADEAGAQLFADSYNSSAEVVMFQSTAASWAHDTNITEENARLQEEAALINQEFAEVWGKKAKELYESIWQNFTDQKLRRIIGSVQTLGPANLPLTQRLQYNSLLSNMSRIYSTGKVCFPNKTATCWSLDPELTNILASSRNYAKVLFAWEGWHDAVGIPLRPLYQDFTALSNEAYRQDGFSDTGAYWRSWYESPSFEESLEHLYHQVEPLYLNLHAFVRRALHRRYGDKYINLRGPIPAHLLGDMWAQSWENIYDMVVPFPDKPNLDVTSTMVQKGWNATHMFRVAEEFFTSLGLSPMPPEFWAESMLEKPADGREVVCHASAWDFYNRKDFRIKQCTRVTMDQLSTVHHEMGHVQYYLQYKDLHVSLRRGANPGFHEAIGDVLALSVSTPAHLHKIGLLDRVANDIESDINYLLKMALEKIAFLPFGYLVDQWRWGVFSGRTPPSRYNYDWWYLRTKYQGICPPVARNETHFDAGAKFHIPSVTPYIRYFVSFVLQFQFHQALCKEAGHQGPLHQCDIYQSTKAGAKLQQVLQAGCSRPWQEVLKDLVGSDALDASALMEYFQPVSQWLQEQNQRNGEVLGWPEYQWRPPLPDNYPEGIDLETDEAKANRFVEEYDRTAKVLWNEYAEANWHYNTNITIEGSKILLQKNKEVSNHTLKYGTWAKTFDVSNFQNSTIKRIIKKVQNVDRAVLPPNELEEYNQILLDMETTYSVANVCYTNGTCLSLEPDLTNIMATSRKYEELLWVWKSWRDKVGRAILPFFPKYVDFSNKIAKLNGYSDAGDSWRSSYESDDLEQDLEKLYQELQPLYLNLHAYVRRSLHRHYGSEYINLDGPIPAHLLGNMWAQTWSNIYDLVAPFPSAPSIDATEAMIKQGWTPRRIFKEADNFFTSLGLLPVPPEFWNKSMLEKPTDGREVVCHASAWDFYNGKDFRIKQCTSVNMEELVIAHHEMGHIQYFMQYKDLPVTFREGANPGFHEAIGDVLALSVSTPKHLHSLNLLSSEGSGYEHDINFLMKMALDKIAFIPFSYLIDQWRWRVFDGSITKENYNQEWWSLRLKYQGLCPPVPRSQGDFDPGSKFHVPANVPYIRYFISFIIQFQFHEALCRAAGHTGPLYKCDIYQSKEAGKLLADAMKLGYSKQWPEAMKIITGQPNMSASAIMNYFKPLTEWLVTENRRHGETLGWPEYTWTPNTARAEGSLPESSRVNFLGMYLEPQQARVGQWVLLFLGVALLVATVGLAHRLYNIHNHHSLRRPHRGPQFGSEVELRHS
Outline: (§1)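 Male conscious normotensive Sprague-Dawley rats (275-390 g), given femoral arterial and venous catheters under methohexital sodium (75 mg/kg ip) anesthesia. Next day, pressor responses to three angiotensin-I challenges (300 ng/kg iv) recorded by direct arterial pressure. Compound then dosed orally, and AI challenge repeated at set times. Each post-dose response compared with the mean of the three baseline responses, giving % inhibition.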

[2] = target: T1, Angiotensin-converting enzyme (Rattus norvegicus); assay: Compound was tested for plasma inhibition of Angiotensin I converting enzymeb activity in the conscious rat. Expressed as Inhibition of AI pressor response at 4 hr at a dose of 12.8 mg/kg po; design: dose 12.8 mg/kg
Outline: (§2)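 Male conscious normotensive Sprague-Dawley rats (275-390 g), prepared under methohexital sodium (75 mg/kg ip) with femoral arterial and venous catheters. The next day, pressor responses to three angiotensin-I challenges (300 ng/kg iv) were recorded. Compound was then given orally and angiotensin-I challenges were repeated at set times. Percent inhibition is relative to the mean of the three baseline responses.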

[3] = target: T1, Angiotensin-converting enzyme (Rattus norvegicus); assay: Compound was tested for plasma inhibition of Angiotensin I converting enzyme activity in the conscious rat. Expressed as Inhibition of AI pressor response at 1 hr at a dose of 12.8 mg/kg po; design: dose 12.8 mg/kg; outline: as §1
[4] = target: T1, Angiotensin-converting enzyme (Rattus norvegicus); assay: Compound was tested for plasma inhibition of Angiotensin I converting enzyme activity in the conscious rat. Expressed as Inhibition of AI pressor response at 6 hr at a dose of 12.8 mg/kg po; design: dose 12.8 mg/kg; outline: as §2
[5] = target: T1, Angiotensin-converting enzyme (Rattus norvegicus); assay: Compound was tested for plasma inhibition of Angiotensin I converting enzyme activity in the conscious rat. Expressed as Inhibition of AI pressor response at 2 hr at a dose of 14.1 mg/kg po; design: dose 14.1 mg/kg; outline: as §1
[6] = target: T1, Angiotensin-converting enzyme (Rattus norvegicus); assay: Compound was tested for plasma inhibition of Angiotensin I converting enzyme activity in the conscious rat. Expressed as Inhibition of AI pressor response at 1 hr at a dose of 14.1 mg/kg po; design: dose 14.1 mg/kg; outline: as §1
[7] = target: T1, Angiotensin-converting enzyme (Rattus norvegicus); assay: Compound was tested for plasma inhibition of Angiotensin I converting enzyme activity in the conscious rat. Expressed as Inhibition of AI pressor response at 2 hr at a dose of 13.8 mg/kg po; design: dose 13.8 mg/kg; outline: as §1
[8] = target: T1, Angiotensin-converting enzyme (Rattus norvegicus); assay: Compound was tested for plasma inhibition of Angiotensin I converting enzyme activity in the conscious rat. Expressed as Inhibition of AI pressor response at 6 hr at a dose of 13.8 mg/kg po; design: dose 13.8 mg/kg; outline: as §2
[9] = target: T1, Angiotensin-converting enzyme (Rattus norvegicus); assay: Compound was tested for plasma inhibition of Angiotensin I converting enzyme activity in the conscious rat. Expressed as Inhibition of AI pressor response at 4 hr at a dose of 13.8 mg/kg po; design: dose 13.8 mg/kg; outline: as §2
[10] = target: T1, Angiotensin-converting enzyme (Rattus norvegicus); assay: Compound was tested for plasma inhibition of Angiotensin I converting enzyme activity in the conscious rat. Expressed as Inhibition of AI pressor response at 1 hr at a dose of 13.8 mg/kg po; design: dose 13.8 mg/kg; outline: as §1
[11] = target: T1, Angiotensin-converting enzyme (Rattus norvegicus); assay: Compound was tested for plasma inhibition of ACE activity in the conscious rat. Expressed as Inhibition of AI pressor response at 1 hr at a dose of 12.4 mg/kg po; design: dose 12.4 mg/kg; outline: as §1
[12] = target: T1, Angiotensin-converting enzyme (Rattus norvegicus); assay: Compound was tested for plasma inhibition of Angiotensin I converting enzyme activity in the conscious rat. Expressed as Inhibition of AI pressor response at 2 hr at a dose of 12.4 mg/kg po; design: dose 12.4 mg/kg; outline: as §1
[13] = target: T1, Angiotensin-converting enzyme (Rattus norvegicus); assay: Compound was tested for plasma inhibition of Angiotensin I converting enzyme activity in the conscious rat. Expressed as Inhibition of AI pressor response at 4 hr at a dose of 12.4 mg/kg po; design: dose 12.4 mg/kg; outline: as §1
[14] = target: T1, Angiotensin-converting enzyme (Rattus norvegicus); assay: Compound was tested for plasma inhibition of Angiotensin I converting enzyme activity in the conscious rat. Expressed as Inhibition of AI pressor response at 6 hr at a dose of 12.4 mg/kg po; design: dose 12.4 mg/kg; outline: as §2
[15] = target: T1, Angiotensin-converting enzyme (Rattus norvegicus); assay: Compound was tested for plasma inhibition of Angiotensin I converting enzyme activity in the conscious rat. Expressed as Inhibition of AI pressor response at 1 hr at a dose of 12.5 mg/kg po; design: dose 12.5 mg/kg; outline: as §1
[16] = target: T1, Angiotensin-converting enzyme (Rattus norvegicus); assay: Compound was tested for plasma inhibition of Angiotensin I converting enzyme activity in the conscious rat. Expressed as Inhibition of AI pressor response at 4 hr at a dose of 12.5 mg/kg po; design: dose 12.5 mg/kg; outline: as §1
[17] = target: T1, Angiotensin-converting enzyme (Rattus norvegicus); assay: Compound was tested for plasma inhibition of Angiotensin I converting enzyme activity in the conscious rat. Expressed as Inhibition of AI pressor response at 2 hr at a dose of 12.5 mg/kg po; design: dose 12.5 mg/kg; outline: as §1
[18] = target: T1, Angiotensin-converting enzyme (Rattus norvegicus); assay: Compound was tested for plasma inhibition of Angiotensin I converting enzyme activity in the conscious rat. Expressed as Inhibition of AI pressor response at 6 hr at a dose of 12.5 mg/kg po; design: dose 12.5 mg/kg; outline: as §2

inhibition [1]: 71%
inhibition [2]: 56%
inhibition [3]: 47%
inhibition [4]: 39%
SMILES: CCCCOC(=O)[C@H](Cc1ccc(O)cc1)NC(=O)C1(NC(=O)[C@H](SC(=O)CC)C(C)C)CCCC1

inhibition [5]: 8%
inhibition [6]: -3%
SMILES: CCCCOC(=O)[C@H](Cc1ccc(O)cc1)NC(=O)C1(NC(=O)[C@H](SC(=O)C2CCCCC2)C(C)C)CCCC1

inhibition [7]: 60%
inhibition [8]: 28%
inhibition [9]: 40%
inhibition [10]: 54%
SMILES: CCOC(=O)[C@H](Cc1ccc(O)cc1)NC(=O)C1(NC(=O)[C@H](SC(=O)CN2CCOCC2)C(C)C)CCCC1

inhibition [11]: 88%
inhibition [12]: 76%
inhibition [13]: 73%
inhibition [14]: 70%
SMILES: CCOC(=O)[C@H](Cc1ccc(OCC)cc1)NC(=O)C1(NC(=O)[C@H](SC(C)=O)C(C)C)CCCC1

inhibition [15]: 81%
inhibition [16]: 70%
inhibition [17]: 77%
inhibition [18]: 34%
SMILES: CCOC(=O)[C@H](Cc1ccc(O)cc1)NC(=O)C1(NC(=O)[C@H](SC(=O)COC)C(C)C)CCCC1

— ChEMBL document CHEMBL1129264, “Mercaptoacyl dipeptides as orally active dual inhibitors of angiotensin-converting enzyme and neutral endopeptidase” (1996)
